# Results published in ChEMBL document CHEMBL1122679, “Beta-adrenergic blocking agents: substituted phenylalkanolamines. Effect of side-chain length on beta-blocking potency in vitro” (J Med Chem, 1984).
# Assays:
# [1] = Partition coefficient (logP); type: physicochemical; details: octanol/water
# Summary of the method: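 Octanol/buffer partitioning. Compounds at about 10^-4 M in 0.067 M pH 7.4 phosphate buffer (octanol-saturated) were shaken with buffer-saturated 1-octanol for 1 h at 25.0 °C, then centrifuged. Concentrations in each phase were measured spectrophotometrically. The coefficient was taken as the octanol/buffer concentration ratio, done in triplicate.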
# [2] = pK value is evaluated; type: ADME; details: read-out: pK
# Summary of the method: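 Spectrophotometric determination. Dilute solutions were circulated through a glass electrode and a 1-cm spectrophotometer cell. pKa was calculated from the pH-dependent spectra.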
# [3] = organism: Cavia porcellus; test: Beta-adrenoceptor blocking potency in the isolated guinea pig heart, giving 50% inhibition of isoproterenol-induced tachycardia; type: functional
# Summary of the method: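 Langendorff-perfused isolated hearts from male Pirbright guinea pigs (330-640 g), removed under urethane anesthesia (1.5 g/kg ip). Perfusion with oxygenated Krebs-Henseleit plus ascorbic acid and NaEDTA at 36 °C. Heart rate recorded continuously. After ~30 min control, DL-isoproterenol sulfate (0.005 µg/mL) was added to the perfusate. Increasing compound concentrations were then given, 10 min each, against the isoproterenol tachycardia.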
# [4] = organism: Cavia porcellus; test: Beta-adrenoceptor blocking potency in the isolated guinea pig heart, giving 50% inhibition of isoproterenol-induced tachycardia relative to oxprenolol; type: functional
# [5] = organism: Cavia porcellus; test: Compound was evaluated for beta-adrenoceptor blocking potency in the isolated guinea pig, giving 50% inhibition of isoproterenol-induced tachycardia relative to oxprenolol; type: functional
Structure (SMILES),logP ([1]; read-out: logP),pKa [2],-Log concentration [3],Relative activity [4],Relative activity [5],logP [1]
COc1ccccc1OCC(O)CNC(C)(C)C (stereo unspecified),-0.44,9.8,7.26 log_unit,0.45,,
COc1ccccc1C(O)CNCCOc1ccc(O)c(C(N)=O)c1 (stereo unspecified),,,7.12 log_unit,0.33,,
COc1ccccc1OCC(O)CNCCOc1ccc(O)c(C(N)=O)c1 (stereo unspecified),1.14,8.8,8.45 log_unit,,6.9,
Cc1ccccc1CCC(O)CNCCOc1ccc(O)c(C(N)=O)c1 (stereo unspecified),,,7.08 log_unit,0.3,,
COc1ccccc1CCCC(O)CNCCOc1ccc(O)c(C(N)=O)c1 (stereo unspecified),,,6.6 log_unit,0.1,,
COc1ccccc1CCC(O)CNCCOc1ccc(O)c(C(N)=O)c1 (stereo unspecified),1.56,8.9,7.85 log_unit,1.8,,
NC(=O)c1cc(OCCNCC(O)CCCCc2ccccc2)ccc1O (stereo unspecified),,,5.85 log_unit,0.018,,
COc1ccccc1CC(O)CNCCOc1ccc(O)c(C(N)=O)c1 (stereo unspecified),,,6.39 log_unit,0.061,,
COc1ccccc1CCC(O)CNC(C)(C)C (stereo unspecified),-0.21,9.9,5.67 log_unit,0.012,,
C=CCOc1ccccc1OCC(O)CNC(C)C (stereo unspecified) [OXPRENOLOL],,9.4,7.6 M l-1,1,,0.2
NC(=O)c1cc(OCCNCC(O)CCc2ccccc2)ccc1O (stereo unspecified),,,6.9 log_unit,0.19,,
COc1ccccc1CCCCC(O)CNCCOc1ccc(O)c(C(N)=O)c1 (stereo unspecified),,,6.43 log_unit,0.068,,
COc1ccc(CCC(O)CNCCOc2ccc(O)c(C(N)=O)c2)cc1 (stereo unspecified),,,6.07 log_unit,,0.029,
NC(=O)c1cc(OCCNCC(O)c2ccccc2)ccc1O (stereo unspecified),1.24,,5.66 log_unit,0.011,,
NC(=O)c1cc(OCCNCC(O)Cc2ccccc2)ccc1O (stereo unspecified),,,5.84 log_unit,0.018,,
